Results from paper PMC7199890 (European journal of medicinal chemistry, 2019).

Assays:
Assay in all cases: Radioligand binding
hA2AAR = hA2AAR (Homo sapiens, UniProt P29274); settings: for hA1/hA2A: selectivity ratio of Ki values
hA3AR = biological target: T1, hA3AR (Homo sapiens, UniProt P0DMS8); settings: for hA1/hA3 / hA2A/hA3: selectivity ratio of Ki values
T1 sequence (P0DMS8 1-318): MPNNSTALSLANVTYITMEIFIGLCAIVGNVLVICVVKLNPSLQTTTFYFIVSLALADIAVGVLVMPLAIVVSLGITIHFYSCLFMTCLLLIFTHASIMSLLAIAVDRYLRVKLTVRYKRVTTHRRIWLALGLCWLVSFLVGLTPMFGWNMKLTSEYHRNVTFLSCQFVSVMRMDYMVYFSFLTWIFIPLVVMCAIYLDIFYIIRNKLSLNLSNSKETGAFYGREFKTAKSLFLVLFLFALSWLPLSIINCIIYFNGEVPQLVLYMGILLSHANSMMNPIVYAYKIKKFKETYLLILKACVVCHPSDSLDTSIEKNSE
In short: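 Displacement of [125I]AB-MECA binding on membranes from CHO cells expressing recombinant hA3AR. […] ADA (3 units/mL) was present during membrane preparation, a 30 min 30 °C preincubation and radioligand incubation. DMSO was ≤2% final. At least six competitor concentrations spanning 3 log units were used. Incubations ended by GF/B filtration and three rinses.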

hA1AR = biological target: T2, hA1AR (Homo sapiens, UniProt P30542); settings: read-out: hA1 % of inhibition
T2 sequence (P30542 1-326): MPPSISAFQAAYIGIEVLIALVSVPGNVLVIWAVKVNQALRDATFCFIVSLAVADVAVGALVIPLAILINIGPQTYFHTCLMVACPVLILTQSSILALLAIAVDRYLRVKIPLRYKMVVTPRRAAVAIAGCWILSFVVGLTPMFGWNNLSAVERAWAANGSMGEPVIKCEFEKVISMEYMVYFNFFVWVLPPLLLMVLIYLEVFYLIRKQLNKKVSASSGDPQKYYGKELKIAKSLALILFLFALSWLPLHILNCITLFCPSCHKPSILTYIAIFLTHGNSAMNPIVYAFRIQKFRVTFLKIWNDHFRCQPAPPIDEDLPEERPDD
In short: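 Membranes came from CHO cells expressing recombinant hA1AR, labelled with [3H]R-PIA. ADA (3 units/mL) was present during membrane preparation, a 30 min 30 °C preincubation and radioligand incubation. Test compound was dissolved in DMSO and diluted in buffer, DMSO ≤2% final. Incubations ended by GF/B filtration and three buffer rinses. The read-out is % inhibition of specific binding at a single concentration.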

Sequence of hA2AAR (P29274 whole entry): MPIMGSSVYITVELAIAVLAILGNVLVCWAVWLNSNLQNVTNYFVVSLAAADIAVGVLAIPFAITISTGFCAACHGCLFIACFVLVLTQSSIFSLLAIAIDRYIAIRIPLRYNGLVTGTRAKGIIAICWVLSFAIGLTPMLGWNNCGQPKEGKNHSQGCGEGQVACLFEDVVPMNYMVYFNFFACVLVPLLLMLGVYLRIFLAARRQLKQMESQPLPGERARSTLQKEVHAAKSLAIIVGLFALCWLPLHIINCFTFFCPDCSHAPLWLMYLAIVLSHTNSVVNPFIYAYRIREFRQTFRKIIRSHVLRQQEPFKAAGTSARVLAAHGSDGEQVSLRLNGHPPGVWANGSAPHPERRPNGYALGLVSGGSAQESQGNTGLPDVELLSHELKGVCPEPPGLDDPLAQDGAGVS

hA1/hA2A (hA2AAR) | hA1/hA3 (hA3AR) | hA2A/hA3 (hA3AR) | inhibition at 10 µM (hA1AR) [%] | Ki (hA2AAR) [nM] | Ki (hA3AR) [nM] | Structure (SMILES)
>94 | >103 | 1.1 | 21 |  |  | Cn1cc2c(nc(NC(=O)Nc3ccc(CC(=O)NCCCCCNC(=S)Nc4ccc(-c5c6ccc(=O)cc-6oc6cc(O)ccc56)c(C(=O)O)c4)cc3)n3nc(-c4ccco4)nc23)n1 [Compound 16, 5-(3-(5-(2-(4-(3-(2-(furan-2-yl)-8-methyl-8H-pyrazolo[4,3-e][1,2,4]triazolo[1,5-c]pyrimidin-5-yl)ureido)phenyl)acetamido)pentyl)thioureido)-2-(6-hydroxy-3-oxo-3H-xanthen-9-yl)benzoate]
>94 | >73 | 0.69 | 29 | 95.7 | 137 | Cn1cc2c(nc(NC(=O)Nc3ccc(CC(=O)NCCOCCOCCNC(=S)Nc4ccc(-c5c6ccc(=O)cc-6oc6cc(O)ccc56)c(C(=O)O)c4)cc3)n3nc(-c4ccco4)nc23)n1 [Compound 17, 5-(3-(2-(2-(2-(2-(4-(3-(2-(furan-2-yl)-8-methyl-8H-pyrazolo[4,3-e][1,2,4]triazolo[1,5-c]pyrimidin-5-yl)ureido)phenyl)acetamido)ethoxy)ethoxy)ethyl)thioureido)-2-(6-hydroxy-3-oxo-3H-xanthen-9-yl)benzoate]
>109 | >48 | 0.44 | 32 | 91.5 | 207 | Cn1cc2c(nc(NC(=O)Nc3ccc(CC(=O)NCCCOCCOCCOCCCNC(=S)Nc4ccc(-c5c6ccc(=O)cc-6oc6cc(O)ccc56)c(C(=O)O)c4)cc3)n3nc(-c4ccco4)nc23)n1 [Compound 18, 5-(3-(1-(4-(3-(2-(furan-2-yl)-8-methyl-8H-pyrazolo[4,3-e] [1,2,4]triazolo[1,5-c]pyrimidin-5-yl)ureido)phenyl)-2-oxo-7,10,13-trioxa-3-azahexadecan-16-yl)thioureido)-2-(6-hydroxy-3-oxo-3H-xanthen-9-yl)benzoate]
